Dynein cargo inh: blocks dynein driven cargo transport along microtubules. 3617.4 mouse cells, GR-EGFP nuclear translocation imaging; test concentration mostly 20 µM; stimulated with dexamethasone, 1 µM; hits give low values. z-score, hits read low. hit rate 0.47% among 220,000. AID 1381;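 active = plate z-score of nuclear minus cytoplasmic receptor signal below a set negative limit, without overly bright fluorescence or cell loss, cut at about -3.5 in these data, passing the limit was not always enough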;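 also: z-score of nuclear minus cytoplasmic ring GR-EGFP intensity difference per well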
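Buffer or medium – tet-free medium with charcoal-stripped serum · Signal – automated 10x imaging of fixed Hoechst-stained cells · Also added – dexamethasone agonist, 1.0 µM final, for 30 min · Incubation – induction 48 h, compound 1 h, agonist 30 min · Read-out – GR-EGFP nuclear translocation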
CHOP UPR activ: apoptotic UPR (CHOP) activation; CHO-CHOP luciferase reporter, luminescence; percent of tunicamycin response over DMSO baseline; activation, % at 10 µM; hit rate 0.34% among 330,000;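 active = at 10 µM dose, activation of 40% or more, normalized to positive control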;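 also: 100% = tunicamycin at 10 µg/mL and 0% = DMSO alone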
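Material: CHO-CHOP cells, stable luciferase reporter of PERK-eIF2a-CHOP signalling; quantity: 500 reporter cells seeded per well; buffer or medium: F12 medium containing 10% fetal bovine serum; compound: one dose, 10 µM in 0.5% DMSO; incubation: 6 h compound treatment, 37 °C; measured by: Steady-Glo luciferase luminescence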
Lmaj promast: reduces viability of Leishmania major promastigotes. resazurin fluorescence viability. inhibition, % at 10 µM. hit rate 9% among 200,000. AID 1063; in the data active = inhibition above about 50%;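 also: promastigotes grown with compound for 44 hours at 28 °C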
T cruzi inh: T. cruzi replication inhibition; T. cruzi beta-gal in NIH3T3, luminescence, 90 h; inhibition, % (test concentration not listed); hit rate 1.4% among 300,000; AID 1885;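 active = mean inhibition across valid replicates above about 55%, limit read from the data; inconclusive = mean below that limit but half or more replicates reach it; inactive = mean below it, under half of replicates reach it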;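 also: signal also drops with host cell toxicity which is not excluded here; 0% = plate median of DMSO wells and 100% = zero luminescence signal; higher percent means less beta-gal luminescence so fewer parasites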
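System: NIH/3T3 fibroblasts plus reporter T. cruzi. Medium: DMEM plus 2% FBS. Probe or stimulus: 5000 reporter trypomastigotes per well. Compound: single 50 nL compound addition per well in DMSO. Incubation: co-culture of at least 90 h after 3 h attachment. Detection: GalScreen β-gal luminescence, detergent lysis, 60 min. Evaluation: parasite load inhibition, %.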
CHOP inh: inhibitors of CHOP induction in ER stress response. CHO-K1 CHOP-promoter luciferase, tunicamycin-induced, 15-18 h. AID 2732. inhibition, % at 10 µM. hit rate 3.8% among 220,000;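 active = compounds that reduced the stress-induced luciferase reporter signal by more than about 70% of percent inhibition, limit read from the data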;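 also: 0% = tunicamycin plus vehicle and 100% = wells without tunicamycin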
UPR XBP1 act: adaptive UPR (XBP1) activation; CHO-XBP1 luciferase reporter, IRE1-XBP1 UPR activation, luminescence; percent of tunicamycin response, DMSO as zero; activation, % at 20 µM; hit rate 0.33% among 330,000;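 active = versus positive control, 20 µM dose yields 30% or more activation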;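 also: 100% = tunicamycin at 10 µg/mL and 0% = DMSO only wells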
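Assay system: CHO-XBP1 luciferase reporter cells; Schedule: 6 h treatment, 37 °C; Detection: glow luminescence from Steady-Glo reagent; Benchmarks: high control tunicamycin 10 µg/mL final, low control DMSO vehicle only.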
* marks the source's active call; other numbers are inactive results; ? = inconclusive; · = not tested or not shown. This excerpt belongs to a sample that is enriched for hits.

SMILES	Dynein cargo inh	CHOP UPR activ	Lmaj promast	T cruzi inh	CHOP inh	UPR XBP1 act
COc1ccc(C2(c3ccc(OC)cc3)NC(=O)N(CC(=O)N3CCOCC3)C2=O)cc1	·	2.7	·	·	·	0.9
CNC(=S)N1N=C(c2ccc(C)cc2)CC1c1ccc(Cl)cc1 (stereo unspecified)	1.06	-0.6	100.2*	41.3	-1.3	-0.2
Cc1ncc([N+](=O)[O-])n1Cc1cccc(F)c1	-0.216	0.3	85.2*	10.3	6.7	-1.8
CC(NC(=O)COC(=O)C1CCCCC1)c1ccccc1 (stereo unspecified)	·	1.4	·	·	·	-3.7
CC(C)c1nc(SCC(=O)Nc2ccc3c(c2)OCO3)n[nH]1	-0.577	-2.0	7.2	-5.9	56.1	3.4
CCn1c(/C=C/Nc2ccccc2)[n+](CC)c2cc(Cl)c(Cl)cc21	2.07	-0.2	100.4*	-22.8	27.7	-0.1
CC1CCC(C(C)C)C(=O)/C1=C/c1ccc(N)cc1 (stereo unspecified)	-0.338	5.1	·	2.3	17.0	2.3
NC(=O)CC(NC(=O)c1ccc(Br)cc1)c1ccc(NCc2ccc(F)cc2)c([N+](=O)[O-])c1 (stereo unspecified)	-0.535	-1.6	·	14.9	64.7	-1.5
CCCCC(=O)NC(=S)Nc1cccc(NC(=O)c2ccco2)c1	-0.398	-1.6	45.2	-3.7	16.2	-1.8
O=c1[nH]c2ccccc2n1CCCSc1cnc2ccccc2n1	1.96	-2.1	7.9	17.7	77.8*	1.0
CCN(CC)C(=O)c1[nH]cnc1C(=O)Nc1ccc(Cl)cc1	·	3.4	·	·	·	-2.4
O=C(c1ccccc1F)N1CCCc2ccccc21	·	-2.7	·	-5.1	·	-7.1
COc1ccc(C)cc1NC(=O)c1nn(C)cc1Br	-1.19	-0.3	·	4.1	10.1	1.4
CC1Cc2ccccc2N1CC(=O)NC(=O)NCc1ccco1 (stereo unspecified)	-1.23	-1.9	96.7*	-4.8	12.1	-0.6
Cc1[nH]c2ccccc2c1C(=O)CN1CCN(C/C=C/c2ccccc2)CC1	1.25	-2.2	83.4*	31.8	10.0	-2.6
Cc1cccc(NC(=O)N2CCN(Cc3ccc4c(c3)OCO4)CC2)c1C	1.2	-1.8	55.7*	11.2	16.7	0.9
COc1ccc2nc(N3CCCC(C(=O)NCCCN4CCN(C)CC4)C3)sc2c1 (stereo unspecified)	-1.52	-1.6	63.8*	18.3	21.5	-1.3
COc1ccccc1Nc1nc(N)nc(CSC(=S)N2CCN(c3ccccc3)CC2)n1	-0.154	-0.2	32.4	62.8*	50.8	2.3
Cc1cc(-c2nnc3n2N=C(c2ccccc2)CS3)n[nH]1	0.0537	0.9	·	-6.8	3.3	3.2
CC(=O)N1CC(=O)N(c2ccccc2)C1=O	·	-0.5	·	-12.1	·	-3.2
COc1cccc(C(=O)OCC(=O)NCCC2=CCCCC2)c1	·	-0.4	·	·	·	-0.5
CCCC(=O)Nc1cc(C)c2c(=O)oc3ccccc3c2n1	0.324	0.3	·	13.5	16.3	0.7
CC(C)CNC(=O)c1ccc(NC(=O)c2cccs2)cc1	-0.566	3.9	52.4*	4.5	17.6	1.1
c1ccc(-c2cc(N3CCOCC3)nc(-c3ccccc3)n2)cc1	0.78	1.1	-8.4	10.1	89.4*	1.7
CC1(C)C[C@H]2C3=CCC4[C@@]5(C)CC[C@H](O)[C@](C)(CO)C5CC[C@@]4(C)[C@]3(C)C[C@H]3O[C@@H]1[C@H](O)[C@]32CO (stereo partly specified)	·	-0.3	·	·	·	-2.6
Clc1ccc(-n2c(SC/C=C/c3ccccc3)nnc2-c2cccnc2)cc1	1.47	-0.4	74.0*	13.7	56.4	-4.5
CCc1ccc2c(c1)CCCN2C(=O)c1ccccc1C(=O)O	-0.844	-1.8	99.1*	38.2	-0.3	0.6
C=CCN1C(=O)c2ccc(C(=O)N3CCN(S(=O)(=O)c4cccc(Cl)c4)CC3)cc2C1=O	·	-1.5	·	-0.1	·	-1.7
CC(=O)c1cccc(NC(=O)C(C)OC(=O)CCc2nc3ccccc3c(=O)[nH]2)c1 (stereo unspecified)	·	-1.5	·	·	·	3.2
Cc1ccc[n+](CC(=O)Nc2ccc(C)c(C)c2)c1	·	-2.2	·	-12.4	·	-5.9

Compound activity from PubChem.
